13 compounds from ChEMBL document CHEMBL1142657, “Imidazolidin-4-one derivatives of primaquine as novel transmission-blocking antimalarials” (J Med Chem, 2005) can be followed below.

Series [1] relates to Culicidae. In words: Percentage of Plasmodium berghei ANKA infected Anopheles stephensi mosquitos after treatment with the compound at a dosage of 10 umol.1/kg. Format: functional. The method in brief: (§1)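 BalbC mice were infected ip with 10⁷ P. berghei ANKA-parasitized erythrocytes. After 4 days, gametocytes and exflagellation were confirmed on Giemsa smears, and mice were randomized into groups of six. Each received a single ip dose (10 or 50 µmol/kg; controls given PBS). 2 h later, anesthetized mice were placed on Anopheles stephensi cages. Read-outs: % mosquitoes with oocysts, and mean oocysts per infected mosquito (SE).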

The test system of series [2] is Culicidae. In words: Percentage of Plasmodium berghei ANKA infected Anopheles stephensi mosquitos after treatment with the compound at a dosage of 50 umol.1/kg. The series is classed as functional. The method in brief:
as §1

Series [3] is described as follows: Mean number of Plasmodium berghei ANKA […] production in Anopheles stephensi mosquito after treatment with the compound at a dosage 0 umol.1/kg. The series is classed as functional, Culicidae. The method in brief: as §1
Series [4] can be described thus: Mean number of Plasmodium berghei ANKA […] production in Anopheles stephensi mosquito after treatment with the compound at a dosage 10 umol.1/kg. The series is classed as functional, Culicidae. An outline of the steps: as §1
Series [5] is described as follows: Mean number of Plasmodium berghei ANKA […] production in Anopheles stephensi mosquito after treatment with the compound at a dosage 50 umol.1/kg. Format: functional, Culicidae. The method in brief: as §1
For series [6], the system named is Culicidae. In words: Percentage of Plasmodium berghei ANKA infected Anopheles stephensi mosquitos after treatment with the compound at a dosage of 0 umol.1/kg. The series is classed as functional. The method in brief:
as §1

The nature of series [7]: Percent hydrolysis to the corresponding amino acid product 3, in pH 7.4 phosphate buffer at 37C after 3 days of treatment with the compound. The series is classed as ADME, Homo sapiens. As to conditions: read-out: Hydrolysis. The method in brief:
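Hydrolysis followed in pH 7.4 phosphate saline buffer at 37 °C. Substrate and amino acid product were measured by reversed-phase HPLC (pH 4.75 sodium acetate/acetonitrile gradient with triethylamine). Reported as % conversion after 3 days and as half-life in days.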

Series [8] can be described thus: Percent hydrolysis to the corresponding amino acid product 3, in 80% human plasma at 37C after 3 days of treatment with the compound. The series is classed as ADME, cell-free. To be noted: 72 h. An outline of the steps: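 Aliquots were quenched in acetonitrile and centrifuged. Supernatant went to reversed-phase HPLC (pH 4.75 sodium acetate/acetonitrile gradient with triethylamine) for substrate and amino acid product. Reported as % hydrolysis after 3 days.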

Consider `COc1cc(NC(C)CCCN2C(=O)[C@H](C(C)C)NC2(C)C)c2ncccc2c1` (stereo partly drawn), for which the Infectedmosquitoes turned out to be 25% with Culicidae [1] and 5% in the series on Culicidae [2]. Besides, the figures for the Activity in series [3], in series [4] and in series [5] were 105, 5 and 0.9, respectively.
For `COc1cc(NC(C)CCCN)c2ncccc2c1` (stereo not drawn) [PRIMAQUINE], the Infectedmosquitoes amounted to 0% with Culicidae [6], 10% with Culicidae [1] and 50% in the series with Culicidae [2]. Besides, the Activity in series [3] came to 83.2; in series [4] it was 2.6; in series [5] it was 0.
As for `COc1cc(NC(C)CCCN2C(=O)[C@H](CC(C)C)NC2(C)C)c2ncccc2c1` (stereo partly drawn), the Infectedmosquitoes in the series on Culicidae [1] was determined as 30%; in the series on Culicidae [2], 20%. Moreover, the results for the Activity in series [3], in series [4] and in series [5] were 120, 13.7 and 1, respectively. Moreover, the degraded at 72 h in series [7] was found to be 10%.
In the case of `COc1cc(NC(C)CCCN2C(=O)CNC2(C)C)c2ncccc2c1` (stereo not drawn), the Infectedmosquitoes in the series with Culicidae [1] turned out to be 21%; in the series on Culicidae [2], 0%. Besides, the Activity is recorded as 105 in series [3], 6.1 in series [4] and 0 in series [5]. This compound also came in with a Hydrolysis in series [8] of 16%.
`COc1cc(NC(C)CCCN2C(=O)[C@H](Cc3ccccc3)NC2(C)C)c2ncccc2c1` (stereo partly drawn): the figures for the Infectedmosquitoes in the series on Culicidae [1] and with Culicidae [2] were 76% and 0%, respectively. The Activity in series [3] was found to be 66.1; in series [4] it was 61.2; in series [5] it was 0. The degraded at 72 h in series [7] is 6%.
As to `COc1cc(NC(C)CCCN2C(=O)[C@H](C(C)C)NC23CCCCCC3)c2ncccc2c1` (stereo partly drawn), the Infectedmosquitoes in the series on Culicidae [1] came out at 65%. The Activity in series [3] is 120; in series [4] it was 17.7.
Consider `COc1cc(NC(C)CCCN2C(=O)[C@H](C(C)C)NC23CCCC3)c2ncccc2c1` (stereo partly drawn), for which the Infectedmosquitoes with Culicidae [1] is 35%; in the series on Culicidae [2], 15%. The Activity is 51 in series [3], 4.2 in series [4] and 0.5 in series [5]. The same compound yielded a Hydrolysis in series [8] of 5%.
In the case of `COc1cc(NC(C)CCCN2C(=O)[C@H](C)NC23CCCCC3)c2ncccc2c1` (stereo partly drawn), the Infectedmosquitoes in the series on Culicidae [1] came to 20%; with Culicidae [2], 0%. For the same compound, the Activity is 83.2 in series [3], 0.8 in series [4] and 0 in series [5]. This compound also came in with a Hydrolysis in series [8] of 9%.
For `COc1cc(NC(C)CCCN2C(=O)[C@H](Cc3ccccc3)NC23CCCC3)c2ncccc2c1` (stereo partly drawn), the Infectedmosquitoes in the series with Culicidae [1] was 65%; in the series on Culicidae [2], 0%. Moreover, the Activity turned out to be 66.1 in series [3], 51.6 in series [4] and 0 in series [5]. Also, the Hydrolysis in series [8] stood at 3%.
For `COc1cc(NC(C)CCCN2C(=O)[C@H](Cc3ccccc3)NC23CCCCCC3)c2ncccc2c1` (stereo partly drawn), the figures for the Infectedmosquitoes in the series on Culicidae [1] and with Culicidae [2] were 90% and 0%, respectively. Further, the Activity stood at 120 in series [3], 78.9 in series [4] and 0 in series [5]. Besides, the degraded at 72 h in series [7] is 10%.
For `COc1cc(NC(C)CCCN2C(=O)[C@H](Cc3ccccc3)NC23CCCCC3)c2ncccc2c1` (stereo partly drawn), the Infectedmosquitoes in the series on Culicidae [1] was determined as 83%; in the series with Culicidae [2], 0%. Moreover, the figures for the Activity in series [3], in series [4] and in series [5] were 83.2, 71 and 0, respectively.
Take `COc1cc(NC(C)CCCN2C(=O)[C@H](C(C)C)NC23CCCCC3)c2ncccc2c1` (stereo partly drawn): the Infectedmosquitoes in the series on Culicidae [1] came to 85%; with Culicidae [2], 25%. For the same compound, the Activity was determined as 51 in series [3], 61.1 in series [4] and 0.4 in series [5]. The degraded at 72 h in series [7] was determined as 8%.
Regarding `COc1cc(NC(C)CCCN2C(=O)CNC23CCCCC3)c2ncccc2c1` (stereo not drawn), the Infectedmosquitoes came to 65% with Culicidae [6], 25% in the series on Culicidae [1] and 0% in the series with Culicidae [2]. Moreover, the results for the Activity in series [3], in series [4] and in series [5] were 105, 7.4 and 0, respectively.
